Published values from different studies.
Lines come from different studies, so protocols differ.

O=C(NC(=S)Nc1nccs1)c1ccco1 — IC50 (Leishmania tropica; parasite growth, resazurin; promastigote): 12.4 µM
C=CC(=O)NC1CCN(c2ncc3ncnc(Nc4ccc(Oc5ccc6c(c5)ncn6C)c(C)c4)c3n2)CC1 — EC50 (PANC-1; cell growth or viability): 1.8 µM
Nc1ccc(/C=C/C(=O)N2CCc3c(oc4c(-c5ccc(F)cc5)cc(-c5ccc(C(=O)N6C[C@@H]7[C@H](C6)C7(F)F)nn5)cc34)C2)cn1 — IC50 (PANC-1; cell growth or viability, CCK-8; 72 h): > 20 µM
CCOc1ccc(-c2c(Cc3ccc(OC)cc3)[nH]/c(=N/C(=O)C34CC5CC(CC(C5)C3)C4)n2C)cc1OC — IC50 (Hepatitis B virus; viral replication, inhibitor; HePAD38): 10.9 µM
CN(C)c1ccc(-c2c(C(N)=S)c(N)n(N)c(=O)c2C#N)cc1 — inhibition zone (Saccharomyces cerevisiae; microbial growth, well diffusion; ATCC9763; 500 µg/mL): 14 mm
CCCCCCCCCCCCCCCCOP(=O)([O-])OCC[N+](C)(C)C — IC50 (Leishmania tropica; parasite growth, resazurin; promastigote): 2.12 µM
CN(C)c1ccc(-c2c(C(N)=O)c(N)n(N)c(=O)c2C#N)cc1 — inhibition zone (Saccharomyces cerevisiae; microbial growth, well diffusion; ATCC9763; 500 µg/mL): 13 mm
Cc1c(C(=O)O)ccc2c3n(nc12)[C@@H]1[C@H](C3)N(CC2CC2)[C@@]2(C(=O)Nc3cc(Cl)ccc32)[C@H]1c1cccc(Cl)c1F — IC50 (NUGC-4; cell growth or viability, resazurin): 0.012 µM
CC(=O)Oc1ccc(-c2c(C(N)=O)c(N)n(N)c(=O)c2C#N)cc1 — inhibition zone (Saccharomyces cerevisiae; microbial growth, well diffusion; ATCC9763; 500 µg/mL): 9 mm
O=C(NC(=S)Nc1cccc(O)c1)c1cccs1 — IC50 (Leishmania tropica; parasite growth, resazurin; promastigote): 0.48 µM
Nc1ccc(/C=C/C(=O)NCc2cc3cc(-c4ccc(C(=O)N5CCC(F)(F)CC5)cc4)cc(-c4ccc(F)cc4)c3o2)cn1 — IC50 (PANC-1; cell growth or viability, CCK-8; 72 h): > 20 µM
Cc1c(C(N)=S)c(N)n(N)c(=O)c1C#N — inhibition zone (Saccharomyces cerevisiae; microbial growth, well diffusion; ATCC9763; 500 µg/mL): 18 mm
